# Assay: Toxicity liver stage against HepG2, at 10uM
# Type: cell-based
# Parameters: test concentration 10 uM, cell line HepG2-A16-CD81EGFP
# Conditions: human, HepG2-A16-CD81EGFP cells; read-out: INHIBITION
# Procedure, shortened: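 Uninfected HepG2-A16-CD81EGFP cells, 3 × 10^3 per well, 1536-well, plated on prespotted compound at 10 μM final, parasite-free screening media added to match infected plates; puromycin 10 μM positive, DMSO 0.5% negative; run in parallel with 48 h PbLuc assay at 37 °C, 5% CO2; viability by CellTiter-Glo luminescence, normalized to controls.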
row,SMILES,cytotoxicity at 10 µM
1,COc1ccc2nc(C[C@@H]3C[C@@H](C(C)C)[C@H](CN(C)C)C=C3C)[nH]c2n1,5.09%
2,CC(=O)N1CCC(=O)N(C2CCCC2)Cc2ccccc21,-6.09%
3,CC1(C)OCC2(CO1)CN(C(=O)c1ccccc1Cl)C2,-4.21%
4,O=S(=O)(c1ccccc1F)N1CCC(Oc2cccnn2)CC1,0.388%
5,Cc1ccnc(OC[C@]23COC[C@H]2CN(C(=O)c2ccnn2C)C3)n1,3.16%
6,c1cncc(OCC2CN(Cc3ccco3)Cc3nccn3C2)c1 (stereo unspecified),-20.4%
7,Cn1cc(S(=O)(=O)N2CCN(S(=O)(=O)c3ccc(Br)s3)CC2)cn1,11.8%
8,CCn1nc(C)c2nc(C)nc(N(C)Cc3ccco3)c21,4.23%
9,O=C(COCc1nc(-c2ccncc2)no1)N1CCCCCC1,-8.83%
10,Cc1nn(C)cc1CN1CCCC(n2c(=O)oc3ccccc32)C1 (stereo unspecified),3.33%
11,Cc1cc(C)nc(C2CCCN2S(=O)(=O)N2CCOCC2)n1 (stereo unspecified),0.55%
12,CCn1cc(CN2CCN(CC(O)c3cc(C)ccc3C)CC2)c(C)n1 (stereo unspecified),3.41%
13,N#Cc1ccc(CN2CCCC3(Cc4ccccc4CNC3=O)C2)cc1 (stereo unspecified),11.8%
14,CN1CCN(C)c2cc(NC(=O)c3cc[nH]n3)ccc2C1,-10.9%
15,Cn1c(CO)cnc1SC(C(=O)NC1CC1)c1ccccc1 (stereo unspecified),-56%
16,CN(C)c1cccc(C(=O)N2CCCc3cc(OC(F)(F)F)ccc32)c1,-44.4%
17,CC1Oc2c(cccc2C(=O)N2CCN(CC(C)(C)O)CC2)NC1=O (stereo unspecified),-8.9%
18,CCOc1cncc(NCCc2nnc3ccccn23)n1,9.84%
19,Cc1nnc2ccc(N3CCN(Cc4nccn4C)CC3)nn12,13.3%

row,SMILES,cytotoxicity at 10 µM
1,Cc1cnc(C(=O)N2CCOCC2c2ccccc2)cn1 (stereo unspecified),-8.31%
2,N#CCCCOc1cccc(CN2CCCC2c2ccc[nH]2)c1 (stereo unspecified),-14.5%
3,CC(NC1(CNC(=O)NC2CC2)CCOCC1)c1ccccc1 (stereo unspecified),10.2%
4,Cn1cnnc1C1CCN(C(=O)CCCOCc2ccccc2)CC1,-7.06%
5,CCCC(NC(=O)c1ccc(C)cc1C)c1nnn[nH]1 (stereo unspecified),-3.82%
6,Cc1noc(Cl)c1CC(=O)NCC(C)(O)c1ccc(F)cc1F (stereo unspecified),-0.837%
7,Cc1nc(C2CCCN(C(=O)c3sc(C)nc3C)C2)no1 (stereo unspecified),-1.96%
8,Cc1n[nH]c(C2CN(CC(=O)NCCc3ccccc3C)CCO2)n1 (stereo unspecified),-3.94%
9,Cc1[nH]c(=O)sc1S(=O)(=O)N1CCCC1C(=O)NC1CC1 (stereo unspecified),5.36%
10,Cn1cc(S(=O)(=O)NC(CO)Cc2c[nH]c3ccccc23)cn1 (stereo unspecified),-7.37%
11,CC(c1nc(C2CC2)no1)N(C)Cc1ccc(Cl)cc1 (stereo unspecified),3.74%
12,Fc1ccc(Br)c(NCc2nnsc2Cl)c1,14.3%
13,OC(CNC1CCOCC1)c1ccc(Cl)c(F)c1 (stereo unspecified),-1.12%
14,CC(C)c1nnc2n1CCN(C(=O)c1cnc(C3CC3)s1)C2,4.87%
15,Nc1ccnn1C1CCN(Cc2ccccc2)C1 (stereo unspecified),6.36%
16,Cc1nn(CCC#N)c(C)c1CCC(=O)N(C(C)C)C1CC1,-2.72%
17,COCCCn1ccc(NC(=O)NCCCn2ccnc2)n1,-3.04%
18,CN(Cc1cncs1)C1CCN(C(=O)OC(C)(C)C)CC1,5.94%
19,COCC(NC(=O)c1ccc(O)nc1)c1ccc(C)o1 (stereo unspecified),4.96%

row,SMILES,cytotoxicity at 10 µM
1,CN(CCOCC1CC1)C(=O)Cn1cccc(C(F)(F)F)c1=O,-6.96%
2,CC(=O)OCC1CCCCN1C(=O)c1ccc(Cn2ccnc2)o1 (stereo unspecified),-54.5%
3,Cc1ccc(CNC(=O)c2c[nH]nc2NC(=O)COCC2CC2)cc1,3.58%
4,CS(=O)(=O)c1nnc(NC(=O)CCc2cc(F)ccc2F)[nH]1,-16.6%
5,CCC(C)(N)c1nc(=O)c(C)c(C)[nH]1 (stereo unspecified),-1.82%
6,Cc1ccc(C)c(CS(=O)(=O)CC(=O)N(C)Cc2cccc(F)c2)c1,4.42%
7,CC(C(=O)NC1CC1)S(=O)(=O)Cc1csc(-c2cccs2)n1 (stereo unspecified),9.02%
8,COc1cc(C)c(CNC(C)c2csc(C3CC3)n2)cc1OC (stereo unspecified),-2.21%
9,O=C1OCCC1N1CCN(c2ccc(O)cc2)CC1 (stereo unspecified),-1.29%
10,NS(=O)(=O)CC1CCCN(C(=O)CCCC2CCCC2)C1 (stereo unspecified),15.8%
11,CSCCC(NC(=O)c1ccc2ccccc2n1)C(=O)NC1CC1 (stereo unspecified),-7.03%
12,Cc1ccc(CNCC2CCCn3ccnc32)s1 (stereo unspecified),-15.1%
13,O=C(CN1CCCC(O)C1)NC(=O)NCc1cccs1 (stereo unspecified),0.795%
14,O=C(c1ccnnc1)N1C[C@H]2CCC[C@@]2(COCC2CCOCC2)C1,-3.04%
15,Cc1cc(C(F)(F)F)nc(CNc2cc(C)nc3cc(C)nn23)n1,9.29%
16,Cc1cc(C(F)(F)F)nc(CCNc2nc(C)nc3sccc23)n1,9.46%
17,CC(=O)c1ccc(N2CCCC(CO)(CCc3ccccc3)C2)nc1 (stereo unspecified),1.2%
18,COCCN(Cc1ccc(C)cc1)Cc1nccn1C,-63.3%

# From ChEMBL document CHEMBL4513216, “Probing the Open Global Health Chemical Diversity Library for Multistage-Active Starting Points for Next-Generation Antimalarials” (ACS Infect Dis, 2020)
